Values after ≈ are worked out from the molar mass of the structure shown.
Legend:
[1] = test system: Streptococcus pneumoniae; assay: Antibacterial activity against Streptococcus pneumoniae M86A overexpressing patA, patB and inactivated patA with single mutation by standardized agar doubling dilution method in presence of 50 uM sodium orthovanadate efflux pump inhibitor; assay type: functional
Procedure, shortened: (§1)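 MICs were determined by BSAC agar doubling dilution in the presence of sodium orthovanadate at 50 μM. Cultures were grown in BHI broth for 24 h at 37°C in 5% CO2, with R6 as control. Synergy was defined as an MIC reduction of ≥2 dilutions with the inhibitor present.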

[2] = test system: Streptococcus pneumoniae; assay: Antibacterial activity against dye-resistant Streptococcus pneumoniae M55 DR overexpressing patA, patB by standardized agar doubling dilution method in presence of 20 ug/ml reserpine efflux pump inhibitor; assay type: functional
Procedure, shortened: (§2)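 MIC by agar doubling dilution following BSAC guidelines. Strains grown in brain heart infusion broth 24 h at 37°C in 5% CO2. Where an efflux pump inhibitor applies, MIC redetermined with reserpine at 20 μg/ml or sodium orthovanadate at 50 μM. Synergy taken as a fall in MIC of ≥2 dilutions with inhibitor present. Dye resistance defined relative to R6 (both dyes ≥2 dilutions higher).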

[3] = test system: Streptococcus pneumoniae; assay: Antibacterial activity against fluoroquinolone, dye-resistant Streptococcus pneumoniae M42 overexpressing patA, patB by standardized agar doubling dilution method in presence of 50 uM sodium orthovanadate efflux pump inhibitor; assay type: functional; procedure, shortened: as §2
[4] = test system: Streptococcus pneumoniae; assay: Antibacterial activity against fluoroquinolone, dye-susceptible Streptococcus pneumoniae M295 S overexpressing patA, patB by standardized agar doubling dilution method in presence of 20 ug/ml reserpine efflux pump inhibitor; assay type: functional; procedure, shortened: as §2
[5] = test system: Streptococcus pneumoniae; assay: Antibacterial activity against wild type Streptococcus pneumoniae R6 by standardized agar doubling dilution method in presence of 20 ug/ml reserpine efflux pump inhibitor; assay type: functional; procedure, shortened: as §2
[6] = test system: Streptococcus pneumoniae; assay: Antibacterial activity against wild type Streptococcus pneumoniae R6 by standardized agar doubling dilution method; assay type: functional; procedure, shortened: as §2
[7] = test system: Streptococcus pneumoniae; assay: Antibacterial activity against wild-type Streptococcus pneumoniae R6 by standardized agar doubling dilution method in presence of 20 ug/ml reserpine efflux pump inhibitor
[8] = test system: Streptococcus pneumoniae; assay: Antibacterial activity against wild type Streptococcus pneumoniae M3 NCTC 7466 type 2 by standardized agar doubling dilution method; assay type: functional; procedure, shortened: as §2
[9] = test system: Streptococcus pneumoniae; assay: Antibacterial activity against Streptococcus pneumoniae M319 overexpressing patA, patB and inactivated patB with single mutation by standardized agar doubling dilution method in presence of 50 uM sodium orthovanadate efflux pump inhibitor; assay type: functional; procedure, shortened: as §1
[10] = test system: Streptococcus pneumoniae; assay: Antibacterial activity against Streptococcus pneumoniae M311 overexpressing patA, patB and inactivated patA with single mutation by standardized agar doubling dilution method in presence of 20 ug/ml reserpine efflux pump inhibitor; assay type: functional
Procedure, shortened: (§3)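 MICs determined by BSAC standardized agar doubling dilution. Strains were grown in brain heart infusion broth for 24 h at 37°C in 5% CO2. Inhibitor arms had reserpine at 20 μg/ml or sodium orthovanadate at 50 μM in the agar. Mutants were made by transforming magellan2 insertion amplimers into clinical isolates and selecting on spectinomycin 100 mg/liter, with a no-DNA spontaneous-mutation control.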

[11] = test system: Streptococcus pneumoniae; assay: Antibacterial activity against Streptococcus pneumoniae M86B overexpressing patA, patB and inactivated patB with single mutation by standardized agar doubling dilution method in presence of 50 uM sodium orthovanadate efflux pump inhibitor; assay type: functional; procedure, shortened: as §1
[12] = test system: Streptococcus pneumoniae; assay: Antibacterial activity against fluoroquinolone, dye-resistant Streptococcus pneumoniae M86 overexpressing patA, patB by standardized agar doubling dilution method in presence of 20 ug/ml reserpine efflux pump inhibitor; assay type: functional; procedure, shortened: as §2
[13] = test system: Streptococcus pneumoniae; assay: Antibacterial activity against Streptococcus pneumoniae M46A overexpressing patA, patB and inactivated patA with single mutation by standardized agar doubling dilution method; assay type: functional
Procedure, shortened: (§4)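 MICs were determined by agar doubling dilution following BSAC guidelines, with no efflux inhibitor. Strains were grown in brain heart infusion broth for 24 h at 37°C in 5% CO2. Species identity was confirmed by Gram stain, optochin sensitivity and capsule test. Control strain R6 was tested alongside.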

[14] = test system: Streptococcus pneumoniae; assay: Antibacterial activity against wild type Streptococcus pneumoniae M4 NCTC 7465 type 1 by standardized agar doubling dilution method in presence of 20 ug/ml reserpine efflux pump inhibitor; assay type: functional; procedure, shortened: as §2
[15] = test system: Streptococcus pneumoniae; assay: Antibacterial activity against fluoroquinolone, dye-resistant Streptococcus pneumoniae M86 overexpressing patA, patB by standardized agar doubling dilution method in presence of 50 uM sodium orthovanadate efflux pump inhibitor; assay type: functional; procedure, shortened: as §2
[16] = test system: Streptococcus pneumoniae; assay: Antibacterial activity against wild type Streptococcus pneumoniae M3 NCTC 7466 type 2 by standardized agar doubling dilution method in presence of 20 ug/ml reserpine efflux pump inhibitor; assay type: functional; procedure, shortened: as §2
[17] = test system: Streptococcus pneumoniae; assay: Antibacterial activity against Streptococcus pneumoniae M298 overexpressing patA, patB and inactivated patA with single mutation by standardized agar doubling dilution method in presence of 20 ug/ml reserpine efflux pump inhibitor
[18] = test system: Streptococcus pneumoniae; assay: Antibacterial activity against fluoroquinolone, dye-resistant Streptococcus pneumoniae M74 overexpressing patA, patB by standardized agar doubling dilution method in presence of 20 ug/ml reserpine efflux pump inhibitor; assay type: functional; procedure, shortened: as §2
[19] = test system: Streptococcus pneumoniae; assay: Antibacterial activity against dye-resistant Streptococcus pneumoniae M55 DR overexpressing patA, patB by standardized agar doubling dilution method in presence of 50 uM sodium orthovanadate efflux pump inhibitor; assay type: functional; procedure, shortened: as §2
[20] = test system: Streptococcus pneumoniae; assay: Antibacterial activity against Streptococcus pneumoniae M50B overexpressing patA, patB and inactivated patB with single mutation by standardized agar doubling dilution method in presence of 20 ug/ml reserpine efflux pump inhibitor; assay type: functional
Procedure, shortened: (§5)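 MICs were determined by BSAC agar doubling dilution in the presence of reserpine at 20 μg/ml. Strains were grown in BHI broth for 24 h at 37°C in 5% CO2, with R6 as control. Synergy was defined as an MIC drop of ≥2 dilutions with the inhibitor.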

[21] = test system: Streptococcus pneumoniae; assay: Antibacterial activity against dye-resistant Streptococcus pneumoniae by standardized agar doubling dilution method in presence of 50 uM sodium orthovanadate efflux pump inhibitor; assay type: functional; procedure, shortened: as §2
[22] = test system: Streptococcus pneumoniae; assay: Antibacterial activity against dye-resistant Streptococcus pneumoniae M46 DR overexpressing patA, patB by standardized agar doubling dilution method in presence of 50 uM sodium orthovanadate efflux pump inhibitor; assay type: functional; procedure, shortened: as §1
[23] = test system: Streptococcus pneumoniae; assay: Antibacterial activity against wild-type Streptococcus pneumoniae R6 by standardized agar doubling dilution method
[24] = test system: Streptococcus pneumoniae; assay: Antibacterial activity against fluoroquinolone, dye-resistant Streptococcus pneumoniae M296 overexpressing patA, patB by standardized agar doubling dilution method in presence of 20 ug/ml reserpine efflux pump inhibitor; assay type: functional; procedure, shortened: as §2
[25] = test system: Streptococcus pneumoniae; assay: Antibacterial activity against Streptococcus pneumoniae M307 overexpressing patA, patB and inactivated patB with single mutation by standardized agar doubling dilution method in presence of 50 uM sodium orthovanadate efflux pump inhibitor; assay type: functional; procedure, shortened: as §3
[26] = test system: Streptococcus pneumoniae; assay: Antibacterial activity against fluoroquinolone, dye-resistant Streptococcus pneumoniae M50 overexpressing patA, patB by standardized agar doubling dilution method in presence of 20 ug/ml reserpine efflux pump inhibitor; assay type: functional; procedure, shortened: as §2
[27] = test system: Streptococcus pneumoniae; assay: Antibacterial activity against Streptococcus pneumoniae M55B overexpressing patA, patB and inactivated patB with single mutation by standardized agar doubling dilution method; assay type: functional; procedure, shortened: as §4
[28] = test system: Streptococcus pneumoniae; assay: Antibacterial activity against Streptococcus pneumoniae M314 overexpressing patA, patB and inactivated patA with single mutation by standardized agar doubling dilution method; assay type: functional; procedure, shortened: as §3
[29] = test system: Streptococcus pneumoniae; assay: Antibacterial activity against Streptococcus pneumoniae M86A overexpressing patA, patB and inactivated patA with single mutation by standardized agar doubling dilution method in presence of 20 ug/ml reserpine efflux pump inhibitor; assay type: functional; procedure, shortened: as §5

CC[n+]1c(-c2ccccc2)c2cc(N)ccc2c2ccc(N)cc21.[Br-] [HOMIDIUM BROMIDE]
MIC [1]: 0.5 µg/mL | MIC [2]: 0.5 µg/mL | MIC [3]: 1 µg/mL | MIC [4]: 0.25 µg/mL | MIC [5]: 0.3 µg/mL | MIC [6]: 1 µg/mL | MIC [7]: 0.25 µg/mL | MIC [8]: 2 µg/mL | MIC [9]: 0.5 µg/mL | MIC [10]: 0.5 µg/mL | MIC [11]: 0.5 µg/mL | MIC [12]: 0.5 µg/mL | MIC [13]: 0.5 µg/mL | MIC [14]: 0.3 µg/mL | MIC [15]: 0.5 µg/mL | MIC [16]: 0.5 µg/mL | MIC [17]: 0.5 µg/mL | MIC [18]: 0.5 µg/mL | MIC [19]: 1 µg/mL | MIC [20]: 0.5 µg/mL | MIC [21]: 1 µg/mL | MIC90 [21]: 1 µg/mL | MIC [22]: 1 µg/mL | MIC [23]: 1 µg/mL | MIC [24]: 0.5 µg/mL | MIC [25]: 2 µg/mL | MIC [26]: 0.5 µg/mL | MIC [27]: 0.5 µg/mL | MIC [28]: 0.5 µg/mL | MIC [29]: 0.5 µg/mL

O=C(O)c1cn(C2CC2)c2cc(N3CCNCC3)c(F)cc2c1=O [CIPROFLOXACIN]
MIC [3]: 16 µg/mL | MIC [8]: 1 µg/mL (≈ 3.02 µM) | MIC [9]: 16 µg/mL | MIC [10]: 4 µg/mL | MIC [13]: 0.12 µg/mL (≈ 0.362 µM) | MIC [17]: 8 µg/mL | MIC [18]: 32 µg/mL | MIC [20]: 4 µg/mL | MIC90 [21]: 0.5 µg/mL | MIC [25]: 8 µg/mL | MIC [26]: 32 µg/mL | MIC [27]: 2 µg/mL (≈ 6.04 µM) | MIC [28]: 8 µg/mL (≈ 24.1 µM)
